M5 ag = agonists of human muscarinic M5 receptor (CHRM5). P08912. CHO-K1 hM5 cells, Fluo-8 calcium fluorescence; 0% DMSO wells, 100% maximal acetylcholine response. activation, % at 3 µM. hit rate 0.19% among 360,000. AID 624037;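 active = activation above the run's mean over test compounds plus 3 SD, cut at about 23% in these data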;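 note: signal is peak over basal fluorescence ratio across the kinetic read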
M5 antag = antagonists of human muscarinic M5 receptor (CHRM5); P08912; CHO-hM5 cells, Fluo-8 calcium fluorescence, ACh EC80; inhibition, % at 3 µM; hit rate 0.59% among 360,000; AID 624040;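 active = inhibition above a per-plate cutoff, the mean of that plate's test compounds plus 3 SD, cut at about 27% in these data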
M4 PAM = positive allosteric modulators of human muscarinic M4 receptor. P08173. CHO-K1 hM4/Gqi5, Fluo-8 calcium fluorescence, ACh EC20; 0% = ACh EC20, 100% = maximal ACh. activation, % at 3 µM. hit rate 0.4% among 360,000;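 active = activation above its plate's cutoff, the mean activation of sample wells plus 3 SD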
Target sequence (P08173 whole entry, looked up): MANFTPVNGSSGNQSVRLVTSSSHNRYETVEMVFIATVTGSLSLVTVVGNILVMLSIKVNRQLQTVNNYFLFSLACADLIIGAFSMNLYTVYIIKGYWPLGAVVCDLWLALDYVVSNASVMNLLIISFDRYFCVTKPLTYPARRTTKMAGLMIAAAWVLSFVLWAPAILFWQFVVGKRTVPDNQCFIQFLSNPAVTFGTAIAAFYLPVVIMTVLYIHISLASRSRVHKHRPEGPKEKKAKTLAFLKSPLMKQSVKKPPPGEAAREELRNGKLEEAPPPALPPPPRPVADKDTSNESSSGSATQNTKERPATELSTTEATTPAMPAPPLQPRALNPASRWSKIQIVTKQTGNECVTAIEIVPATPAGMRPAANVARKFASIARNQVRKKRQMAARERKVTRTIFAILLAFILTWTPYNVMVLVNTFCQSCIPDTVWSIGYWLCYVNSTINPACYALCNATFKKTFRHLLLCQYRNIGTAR
M5 PAM = positive allosteric modulators of human muscarinic M5 receptor; CHO-K1 hM5, Fluo-8 calcium, ACh EC20 PAM; 0% = ACh EC20, 100% = ACh EC100; activation, % at 3 µM; hit rate 0.3% among 360,000; AID 624038;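 active = activation above the run cutoff, the mean activation of all test compounds plus 3 SD, cut at about 18% in these data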
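Measured by: Fluo-8 calcium fluorescence; material: human M5 receptor in CHO-K1 cells; schedule: Post-acetylcholine fluorescence recording 140 s; benchmarks: low control EC20 acetylcholine (0%), high control EC100 acetylcholine (100%); read-out: Max/basal fluorescence ratio as % of EC20–EC100 ACh window; compound: single dose, 3 µM nominal final test concentration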
M4 ag = CHRM4 agonism in calcium assay; P08173; CHO-K1 hM4/Gqi5, Fluo-8 calcium fluorescence; vehicle 0%, full acetylcholine response 100%; activation, % at 3 µM; hit rate 0.14% among 360,000; AID 624127;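 active = activation above the run mean over all test wells plus 3 SD, cut at about 32% in these data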;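 note: peak over basal fluorescence ratio per well then scaled between controls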
CHRM4 antagonist = blocks acetylcholine activation of human M4 receptor | CHO-hM4 cells, ACh EC80, Fluo-8 calcium fluorescence | inhibition, % at 3 µM | hit rate 0.73% among 360,000;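 active = inhibition above its plate's cutoff, the mean inhibition of sample wells plus 3 SD, cut at about 27% in these data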
Numbers stand for hits. The list is not random: actives were taken first. Their share in the collection is about 1.8%.

What do the screens show for `CS(=O)(=O)Nc1cccc(-c2cn3c(n2)SCC3)c1`?
M5 ag: inactive; M5 antag: 31.3; M4 PAM: inactive; M5 PAM: inactive; M4 ag: inactive; CHRM4 antagonist: inactive

What do the screens show for `COc1ccc(C(=O)C(C)[n+]2ccc(C)c3ccccc32)cc1[N+](=O)[O-]` (stereo unspecified)?
M5 ag: inactive; M5 antag: inactive; M4 PAM: inactive; M5 PAM: inactive; M4 ag: inactive; CHRM4 antagonist: 27

Results for CC1CN(C(=O)c2cc(-c3ccncc3)nc3ccccc23)CC(C)O1 (stereo unspecified) ?
M5 ag: inactive; M5 antag: inactive; M4 PAM: 23; M5 PAM: inactive; M4 ag: inactive; CHRM4 antagonist: inactive

How did OC(Cc1cccc(Br)c1)c1ncc(-c2cccc(C(F)(F)F)c2)[nH]1 (stereo unspecified) do in these assays?
M5 ag: inactive; M5 antag: inactive; M4 PAM: inactive; M5 PAM: inactive; M4 ag: inactive; CHRM4 antagonist: inactive

Results for CCOC(=O)Cn1cnc(-c2ccc([N+](=O)[O-])cc2)c1 ?
M5 ag: inactive; M5 antag: inactive; M4 PAM: 26.5; M5 PAM: inactive; M4 ag: inactive; CHRM4 antagonist: inactive

How did COc1ccccc1C(=O)Nc1ccc2c(c1)nc(CN1CCN(C(C)=O)CC1)n2C do in these assays?
M5 ag: inactive; M5 antag: inactive; M4 PAM: inactive; M5 PAM: inactive; M4 ag: inactive; CHRM4 antagonist: 27

Results for CC(C)CN=Cc1c(O)c([N+](=O)[O-])cc2oc3c(c12)CCCC3 ?
M5 ag: inactive; M5 antag: inactive; M4 PAM: inactive; M5 PAM: inactive; M4 ag: inactive; CHRM4 antagonist: inactive

Results for O=S(=O)(c1ccccc1)N1CCC(Oc2ccc(-n3cnnn3)cc2)CC1 ?
M5 ag: inactive; M5 antag: inactive; M4 PAM: inactive; M5 PAM: inactive; M4 ag: inactive; CHRM4 antagonist: 28.2

What do the screens show for `CCN(CC(=O)Nc1c(F)cccc1F)C(=O)/C=C/c1cn(Cc2ccccc2)nc1-c1cccnc1`?
M5 ag: inactive; M5 antag: 27.2; M4 PAM: inactive; M5 PAM: inactive; M4 ag: inactive; CHRM4 antagonist: inactive

Results for O=c1[nH]cnc(O)c1C(c1ccc([N+](=O)[O-])cc1)c1c(O)nc[nH]c1=O ?
M5 ag: inactive; M5 antag: inactive; M4 PAM: inactive; M5 PAM: inactive; M4 ag: inactive; CHRM4 antagonist: inactive

How did CC(Sc1nnc(-c2cccs2)n1-c1ccccc1)C(=O)NCc1ccco1 (stereo unspecified) do in these assays?
M5 ag: inactive; M5 antag: inactive; M4 PAM: inactive; M5 PAM: inactive; M4 ag: inactive; CHRM4 antagonist: inactive

Results for CCc1ccc(CN2CCC(Oc3ccc(C(=O)N4CCCC4)cc3)CC2)cc1 ?
M5 ag: inactive; M5 antag: inactive; M4 PAM: inactive; M5 PAM: inactive; M4 ag: inactive; CHRM4 antagonist: 36

What do the screens show for `O=C(O)c1ccc(CNC(=O)C2CCN(S(=O)(=O)c3ccc4c(c3)OCCO4)CC2)cc1`?
M5 ag: inactive; M5 antag: inactive; M4 PAM: inactive; M5 PAM: inactive; M4 ag: inactive; CHRM4 antagonist: inactive

Results for CCOC(=O)c1sc(NC(=O)CSc2nc(C)cc(C)n2)c(C#N)c1C ?
M5 ag: inactive; M5 antag: inactive; M4 PAM: inactive; M5 PAM: inactive; M4 ag: inactive; CHRM4 antagonist: inactive

How did CN(C)CCNC(=O)C(c1ccccc1)c1ccccc1 do in these assays?
M5 ag: inactive; M5 antag: inactive; M4 PAM: inactive; M5 PAM: inactive; M4 ag: inactive; CHRM4 antagonist: inactive

How did CCN(CC)Cc1cc(Oc2ccc(O)c(CN(CC)CC)c2)ccc1O do in these assays?
M5 ag: inactive; M5 antag: inactive; M4 PAM: inactive; M5 PAM: inactive; M4 ag: inactive; CHRM4 antagonist: inactive

What do the screens show for `COc1cccc(-c2ccc(CN3C(C(C)C)C(=O)N(Cc4cn(CCC5OCCO5)nn4)CCS3(=O)=O)cc2)c1OC` (stereo unspecified)?
M5 ag: inactive; M5 antag: inactive; M4 PAM: inactive; M5 PAM: inactive; M4 ag: inactive; CHRM4 antagonist: inactive

Results for c1ccc(-n2cnc3cc(NCc4ccco4)ccc32)cc1 ?
M5 ag: inactive; M5 antag: inactive; M4 PAM: inactive; M5 PAM: inactive; M4 ag: inactive; CHRM4 antagonist: inactive

Results for CCCC(C)(C)C(=O)N1CCC1(C)C(=O)Nc1cccc(OC)c1 (stereo unspecified) ?
M5 ag: inactive; M5 antag: inactive; M4 PAM: inactive; M5 PAM: inactive; M4 ag: inactive; CHRM4 antagonist: inactive

Results for O=C(Nc1cccc(Cl)c1)Nc1nnc(-c2ccncc2)s1 ?
M5 ag: inactive; M5 antag: 31.9; M4 PAM: inactive; M5 PAM: inactive; M4 ag: inactive; CHRM4 antagonist: inactive

How did Cc1ccc(NC(=O)[C@@H]2O[C@H](CO)[C@H](O)[C@H](O)[C@H]2O)cc1C(F)(F)F do in these assays?
M5 ag: inactive; M5 antag: inactive; M4 PAM: inactive; M5 PAM: inactive; M4 ag: inactive; CHRM4 antagonist: inactive

How did COc1ccc(CCNc2ncnc3c2oc2ccccc23)cc1OC do in these assays?
M5 ag: inactive; M5 antag: 50.3; M4 PAM: inactive; M5 PAM: inactive; M4 ag: inactive; CHRM4 antagonist: inactive

What do the screens show for `Cc1nc2c(=O)n(C)c(=O)n(C)c2nc1Cl`?
M5 ag: inactive; M5 antag: 28.2; M4 PAM: inactive; M5 PAM: inactive; M4 ag: inactive; CHRM4 antagonist: inactive

Results for COc1ccc2c(c1)-c1nc(NC(=O)c3ccco3)sc1CC2 ?
M5 ag: inactive; M5 antag: inactive; M4 PAM: inactive; M5 PAM: inactive; M4 ag: inactive; CHRM4 antagonist: inactive

How did Cc1noc(C)c1CSc1ccccc1C(=O)Nc1nccs1 do in these assays?
M5 ag: inactive; M5 antag: inactive; M4 PAM: inactive; M5 PAM: 30; M4 ag: inactive; CHRM4 antagonist: inactive

How did O=C(NCc1ccccc1)c1nc(-c2c(F)cccc2F)oc1-c1ccccc1 do in these assays?
M5 ag: inactive; M5 antag: inactive; M4 PAM: inactive; M5 PAM: inactive; M4 ag: inactive; CHRM4 antagonist: inactive

What do the screens show for `CCCCCCCCCCOC(=O)Cn1c(COc2ccccc2C)[n+](C)c2ccccc21`?
M5 ag: inactive; M5 antag: 53; M4 PAM: inactive; M5 PAM: inactive; M4 ag: inactive; CHRM4 antagonist: 92

High-throughput results deposited in PubChem by The Scripps Research Institute Molecular Screening Center.
